We go through 98 compounds from PubChem BioAssay AID652260 (The Scripps Research Institute Molecular Screening Center, 2013).

Each structure is given as a SMILES string. Hit rate of the full screen: of about 3,500 compounds, about 1,000 (29%) were called active. Not all results are given here. A number with no mark means an inactive call.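 Rule for the calls: active = activation above its plate's cutoff, the mean activation of tested wells plus 3 SD (cut at about 7.9% in these data); inactive = the rest.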

A short description of the assay: SMARCA2 (BRM) function activators, confirmation, cell-based, luminescence, triplicate (AID 652260). Particulars: MG213 cells, MMTV-luciferase with dexamethasone, overnight, at 9.1 µM, active compounds read high, DMSO wells 0%, reference activator 100%, MG213 cells expressing E1A, Rb sequestered. In outline:
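Schedule – compound exposure 24 h at 37 °C after 1-day dexamethasone priming · Assay system – MG213 MMTV-luciferase reporter cells · Amount – 600 cells in each well · Detection – luciferase luminescence (OneGlo) · Dosing – 9.1 µM single dose · Buffer or medium – assay medium with 2.5% FBS plus 0.1 µM dexamethasone · Benchmarks – DMSO and reference activator wells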
With `O=C(O)c1ccc(COc2c(F)c(F)cc(F)c2F)o1`, the activation is -2.71%.

For `O=C(CSc1nc2ccccc2[nH]1)c1cccs1`, the activation was 2.82%.

Consider `Cc1ccc(Nc2nc(Cl)c(C=O)s2)cc1`, for which the activation was -3.27%.

Regarding `CC(=O)Nc1cc(-c2ccc(N3CCN(C)CC3)cc2)cn2c(-c3ccc(F)cc3)cnc12`, the activation was 17.5% (active).

Consider `CN1CCN(CCCNC(=O)c2ccc(/C=C3\Oc4ccccc4N(Cc4ccc(Cl)cc4)C3=O)cc2)CC1`, for which the activation was 3.44%.

For `COc1ccc2nc(/N=C(\N)NC(=O)Nc3ccccc3)nc(C)c2c1`, the activation is 2.85%.

`Cc1cc2oc3ccc(NCCC4CCCN4C)cc3c(=O)c2cc1C` (stereo not drawn): the activation was 5.48%.

For the compound `CC(=O)c1sc(NC(=O)c2ccc(C)cc2)nc1C`, the activation is 6.35%.

With `COc1ccc(/C=N/NC(=O)c2cc(-c3cccc(C)c3)nc3ccccc23)cc1O`, the activation is 1.04%.

As for `C=C1C(=O)[C@]23C[C@H]1CCC2[C@@]1(C)C(C[C@@H]3O)[C@](C)(C(=O)O)CC[C@@H]1O` (stereo partly drawn), the activation is 28.4% (active).

For the compound `COc1c(O)cc2oc(-c3ccc(O)c(O)c3)cc(=O)c2c1O`, the activation is 12.6% (active).

Regarding `COc1ccc(C(=O)N/N=c2\oc3ccccc3cc2C(N)=O)cc1`, the activation is 1.59%.

As to `O=C(Nc1cccc([N+](=O)[O-])c1)c1ccc2c(c1)OCO2`, the activation is 3.25%.

In the case of `Cc1nc(N=C(N)N)nc2c(C)cccc12`, the activation is 40.3% (active).

On to `Cc1ccsc1C(=O)N/N=C/c1ccc([N+](=O)[O-])cc1`, for which the activation was 6.1%.

For the compound `Fc1ccc(/C=N/Nc2nc(-c3cccnc3)nc3ccccc23)cc1`, the activation is 4.27%.

Turning to `Cc1ccc(F)c(NC(=O)CCc2ccccc2)c1`, the activation was 5.33%.

With `O=C(c1cc(-c2ccccc2O)on1)N1CCCC1`, the activation was 1.4%.

`COc1ccc(C(CNC(=O)c2ccc(S(=O)(=O)Nc3ccccc3F)cc2)N(C)C)cc1` (stereo not drawn): the activation is 0.35%.

Turning to `Cc1cccc(CSc2ccc(-c3cccs3)nn2)c1`, the activation was 7.87% (active).

Regarding `CCOC(=O)c1sc2nc(CSc3ccccc3)[nH]c(=O)c2c1C`, the activation is -0.16%.

For `CN(C)S(=O)(=O)c1ccc2oc(SCC(=O)Nc3ccccc3F)nc2c1`, the activation is 7.95% (active).

With `Cc1cccc(-n2c(O)c(C=Nc3ccccc3N)c(=O)[nH]c2=O)c1`, the activation is 11.1% (active).

Take `CCOC(=O)C(C)n1cnc2c(nnn2-c2cccc(OC)c2)c1=O` (stereo not drawn): the activation is 4.29%.

Regarding `Cc1cc(-c2n[nH]c(=S)n2/N=C/C(Br)=C/c2ccccc2)n[nH]1`, the activation was 2.39%.

Regarding `Oc1cccc2ccc(/C=C/c3ccc(Br)s3)nc12`, the activation is 12.9% (active).

As for `COC(=O)C1C(=O)c2c([nH]c(C(=O)OCCSC)c2C)CC1C` (stereo not drawn), the activation is 6.36%.

Turning to `Cc1ccc(S(=O)(=O)NC(C)C(=O)NCc2ccc(Cl)cc2)cc1` (stereo not drawn), the activation is -3.9%.

Turning to `CN(C)CCNC(=O)c1cccc(-c2cnc3c(NC=O)cc(-c4cccc(C(F)(F)F)c4)cn23)c1`, the activation is -12.7%.

Take `O=[N+]([O-])c1ccc2c(c1)Nc1nc3ccccc3nc1N2`: the activation is 24.9% (active).

Take `O=C(N[C@H]1CC[C@H](CC(=O)N2CCCCC2)O[C@@H]1CO)c1cccc(F)c1`: the activation is 0.05%.

Turning to `CC(=O)Nc1ccc(Nc2c3ccccc3nc3ccccc23)cc1`, the activation was 43% (active).

As to `Cc1cc(C)c2nc3nc(C)cc(C)c3c(N)c2c1`, the activation was 60% (active).

With `CCCCn1nnnc1C(c1cc2ccccc2o1)N(C)Cc1ccc(Cl)c(Cl)c1` (stereo not drawn), the activation was -4.28%.

As for `COC(=O)Cc1nnn2c1[C@H](C)[C@H](c1ccccc1[N+](=O)[O-])OCC2`, the activation was 0.13%.

`CCN(CC)CCNC(=O)c1ccc(NC(=O)c2cc(-c3ccncc3)nc3ccccc23)cc1`: the activation is 5.3%.

With `O=C(Cn1ncc(N2CCCC2)c(Br)c1=O)c1ccc(Cl)cc1`, the activation was 3.52%.

As for `CCN(CC)C(=O)CSc1nnc(-c2cccc(OC)c2)o1`, the activation was 8.07% (active).

Consider `O=C(Nc1ccc(F)cc1)c1cc2c(s1)CCCC2`, for which the activation was 9.06% (active).

As for `Cc1ccc(NC(=O)c2cc3ccccc3o2)cc1`, the activation is 10.6% (active).

Turning to `COc1ccc(-c2cc3ncccc3cn2)cc1`, the activation was 8.92% (active).

For `COc1ccccc1C1=Nc2cccc3cccc(c23)N1`, the activation is 2.63%.

As to `COc1ccc(C(=O)NC2=NCCS2)c(OC)c1`, the activation is 10.5% (active).

As for `COc1cccc(C(=O)Nc2nc3ccc(S(C)(=O)=O)cc3s2)c1`, the activation was 2.8%.

For `COc1ccc(/C(N)=N/OC(=O)Oc2ccccc2)cc1`, the activation was -2.89%.

Turning to `Cn1cc(/C=C/C(=O)N2CCCC(C(=O)c3ccc(C(F)(F)F)cc3)C2)cn1` (stereo not drawn), the activation was 1.67%.

On to `COc1ccc(-c2cc(-c3ccc(N)cc3)nc(N)c2C#N)cc1OC`, for which the activation was -1.93%.

With `CCc1cc2c(=O)c(-c3ccon3)c(N)oc2cc1OC`, the activation is 14% (active).

As for `Cc1noc(C)c1S(=O)(=O)N(C)C[C@H]1Oc2c(NC(=O)Nc3ccc4c(c3)OCO4)cccc2C(=O)N([C@H](C)CO)C[C@@H]1C`, the activation is -2.45%.

Regarding `CC1CCCCN1C(=S)NCc1ccccc1` (stereo not drawn), the activation was 0.99%.

For the compound `CC(C)Cc1nnc(NC(=O)CCNC(=O)c2ccccc2Cl)s1`, the activation is -0.13%.

Turning to `Cc1n[nH]c(=O)nc1N/N=C/c1cccs1`, the activation was 3.07%.

As for `Cc1ccc(S(=O)(=O)c2c[nH]c3ccc(Cl)cc3c2=O)cc1`, the activation is 0.08%.

For `Cc1ccc(-n2c(SCC(=O)N3CCC(C(=O)O)CC3)nc3ccccc3c2=O)cc1C`, the activation is 4.21%.

Take `CCCSC(=S)NC1CCS(=O)(=O)C1` (stereo not drawn): the activation is -0.53%.

Regarding `Cc1ccc(NC(=O)c2cnc(SCC(=O)NCC3CCCO3)n(C)c2=O)cc1` (stereo not drawn), the activation is 9.35% (active).

With `CCN(CC)C(=O)c1sc2nc(-c3ccccc3)ccc2c1N`, the activation was 9.6% (active).

As for `O=C(CCCCCn1c(=S)[nH]c2ccsc2c1=O)NC1CCCCC1`, the activation was 1.02%.

On to `CCCC(=O)N1c2ccc(-c3csc(N)n3)cc2CC1C` (stereo not drawn), for which the activation is 8.32% (active).

With `FC(F)(F)c1cccc(-c2nc3ccccc3n2C(c2ccccc2)c2nc3ccccc3[nH]2)c1` (stereo not drawn), the activation is 3.9%.

For the compound `CN(C)CCNC(=O)c1ccc(Cl)c2cc3ccccc3nc12`, the activation is -13.7%.

With `CCCCNC(=O)C1CCC(CNS(=O)(=O)c2ccc(NC(C)=O)cc2)CC1` (stereo not drawn), the activation was -3.14%.

Turning to `COCC(C)n1c(SCc2ccc(C(=O)OC)o2)nc2ccccc2c1=O` (stereo not drawn), the activation was 0.09%.

For the compound `CC(C)(C)c1ccc(NC(=O)NCc2ccco2)cc1`, the activation was 14.5% (active).

With `COc1ccc(Cn2c(C)c(C)c(C#N)c2NC(=O)Nc2ccc(F)cc2)cc1`, the activation is 4.61%.

As to `COc1cc(/C=N/NC(=O)c2ccccc2)ccc1OS(=O)(=O)c1ccccc1`, the activation is 3.32%.

With `NS(=O)(=O)c1ccccc1NC(=O)c1c(O)c2ccccc2[nH]c1=O`, the activation was 12.1% (active).

For `CC1(C)CC(=O)C=C(NCCCNC2CCCCC2)C1`, the activation was -0.17%.

With `Cn1cccc1/C=N/NC(=O)c1ccc(OC(F)(F)C(F)F)cc1`, the activation is 3.85%.

With `CC(=O)Oc1ccc(C(=O)Nc2nccs2)cc1`, the activation was 6.25%.

Regarding `O=C(CCCc1ccccc1)NCc1ccccc1`, the activation was 8.8% (active).

For the compound `Cc1ccsc1-c1nc(CSCC(=O)NCCN2CCCC2)c(C)o1`, the activation was -0.08%.

For the compound `O=C(Nc1nnc(CCc2ccccc2)s1)C1CCCO1` (stereo not drawn), the activation was 1.02%.

As for `Cc1ccc(-c2nc3ccc(Br)cn3c2Cc2ccccc2C(F)(F)F)cc1`, the activation was 0.37%.

With `CCOc1cccc2c1OC1(CCCCC1)N1N=C(c3cccnc3)CC21` (stereo not drawn), the activation is 2.8%.

`Cc1ccccc1C1=N/C(=C/c2cccnc2)C(=O)O1`: the activation is 0.02%.

Consider `CC(C)(C)NC(=O)C(CCc1ccccc1)n1c(=O)c(-c2ccccc2)nc2ccccc21` (stereo not drawn), for which the activation was 8.75% (active).

As to `CCC(C)N(C)C1CCN(C(=S)Nc2ccc(OC)cc2)CC1` (stereo not drawn), the activation was 1.96%.

In the case of `O=C(O)c1cccc(N=NN2CCCCCC2)c1`, the activation is 12.5% (active).

In the case of `COc1ccc(OCCCC(=O)NCCc2ccccc2)cc1`, the activation is 1.28%.

As to `COc1cc(CN2CCC(C(N)=O)CC2)ccc1OCc1ccccc1`, the activation was 13% (active).

Take `Cc1cc(-n2cnc(-c3cn(C)nc3C)n2)no1`: the activation was 3.17%.

Regarding `C1=C(CCNc2ncnc3c2cnn3-c2ccccc2)CCCC1`, the activation is 3.15%.

`O=C(NCc1ccccn1)c1cnc2sccn2c1=O`: the activation was 1.34%.

In the case of `COc1ccc(N=C(C)c2sc3ccccc3c2O)cc1`, the activation is 9.34% (active).

Take `O=C(Nc1ccc2nccnc2c1)c1ccco1`: the activation was 5.96%.

With `O=C(C1CCC1)N1CCN(S(=O)(=O)c2ccc([N+](=O)[O-])cc2)CC1`, the activation is 0.04%.

As for `COCC1CCN(C(=O)C2CCC(=O)N(Cc3cccc(C(F)(F)F)c3)C2)CC1` (stereo not drawn), the activation was 2.05%.

Take `Cc1ccccc1C#CC1=CC(=O)CC(C)(C)C1`: the activation is 1%.

Regarding `O=C1/C(=C\c2ccc([N+](=O)[O-])cc2)CS(=O)(=O)C/C1=C/c1ccc([N+](=O)[O-])cc1`, the activation is -15.7%.

With `COC(=O)c1sc(-c2ccc(C(C)(C)C)cc2)cc1NC(=O)/C=C/C(=O)O`, the activation was -3.23%.

On to `CC(C)CCNC(=O)c1ccc2c(Cl)c3c(nc2c1)CCC3`, for which the activation was 2.09%.

In the case of `CCOc1cc(NC(=S)NCCCOC)c(OCC)cc1NC(=O)c1ccco1`, the activation was -1.02%.

Consider `c1ccc2cc3c(NCCN4CCOCC4)ccnc3cc2c1`, for which the activation is 34.6% (active).

As to `COc1ccc(CC2c3cc(OC)c(OC)cc3CC[N+]2(C)CCC(=O)OCCCCCOC(=O)CC[N+]2(C)CCc3cc(OC)c(OC)cc3C2Cc2ccc(OC)c(OC)c2)cc1OC` (stereo not drawn), the activation is 8.77% (active).

Turning to `Cn1c(-c2ccc(F)cc2)cc2onc(-c3ccccc3Cl)c2c1=O`, the activation was -3.34%.

On to `CN(C)C(=S)N=c1ssc(=S)n1Cc1ccco1`, for which the activation was 15.4% (active).

For `CCc1c(C)c2ccc(OC3CCCCC3=O)cc2oc1=O` (stereo not drawn), the activation is 12.2% (active).
